Published values collected from several papers.
Cell line: MCF7
Effect on: cell growth or viability

SMILES | assay | conditions | GI50
COc1ccc(-c2ccc(-c3ccc(C(=N)N)nc3)s2)cc1 | SRB |  | 1740 nM
COc1cc(C(CC(C)=O)NCCc2ccc(O)c(O)c2)ccc1O (centres unmarked) | MTT |  | 22400 nM
COc1cc2c(Nc3ccc(Br)cc3F)ncnc2cc1OCC1CCN(C)CC1 | MTT | 72 h | 250 nM
Cc1ccc(C)c(COc2cc(NC(=O)c3ccc4c(c3)OCO4)ccc2N(C)S(C)(=O)=O)c1 | SRB | 48 h | 120 nM
COc1ccc(C(=O)/C=C/c2ccccc2Br)cc1S(N)(=O)=O | SRB | 48 h | 2900 nM
COc1cc2c(OC)nc3c4cc5c(cc4cc(OCCN(C)C)c3c2cc1OC)OCO5 | MTT | 72 h | > 100000 nM
COc1ccc(C(=O)/C=C/c2ccc3ccccc3c2)cc1S(N)(=O)=O | SRB | 48 h | 1600 nM
COc1cc(C(CC(=O)c2ccc(C)cc2)NCCc2ccc(O)c(O)c2)ccc1O (centres unmarked) | MTT |  | 5200 nM
CCN(CC)CCCOc1cc2cc3c(cc2c2nc(OC)c4cc(OC)c(OC)cc4c12)OCO3 | MTT | 72 h | 23000 nM
CN1CCN(c2ccc(Nc3ncc4cc(C#N)c(=O)n(C5CCCC5)c4n3)cc2)CC1 | resazurin | 96 h | 150 nM
COc1cc(C(CC(=O)c2ccc(Br)cc2)NCCc2ccc(O)c(O)c2)ccc1O (centres unmarked) | MTT |  | 20 nM
COc1ccc(C(=O)/C=C/c2cccnc2)cc1S(N)(=O)=O | SRB | 48 h | 4900 nM
COc1cc2c(OC)nc3c4cc5c(cc4cc(OCCCN4CCC(N6CCCCC6)CC4)c3c2cc1OC)OCO5 | MTT | 72 h | 1500 nM
COc1ccc(C(=O)/C=C/c2cccc(Cl)c2Cl)cc1S(N)(=O)=O | SRB | 48 h | 3200 nM
COc1cccc2c1C(=O)c1c(O)c3c(c(O)c1C2=O)C[C@@](O)(C(=O)CO)C[C@@H]3O[C@H]1C[C@H](N)[C@H](O)[C@H](C)O1 | MTT |  | 20 nM
COc1cc2c(OC)nc3c4cc5c(cc4cc(OCCCN(C)C)c3c2cc1OC)OCO5 | MTT | 72 h | 27000 nM
COc1ccc(C(=O)/C=C/c2ccc(Cl)c(Cl)c2)cc1S(N)(=O)=O | SRB | 48 h | 1100 nM
